This is an account of results in the array DNA melting data of Ke et al. (doi:10.1101/2024.01.08.574731).

The nature of series [1]: folding enthalpy; higher = less favourable; fluorescence melt of hairpins on a sequencing array, two-state fit. As to conditions: sodium 0.088 M. A digest of the protocol:
(§1)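 Library hairpins on a sequenced MiSeq flow cell carried annealed Cy3 and quencher oligos, and their Cy3 fluorescence was imaged in 50 mM Na-HEPES pH 8.0 with 25 mM NaCl, in 2.5 °C steps up to 60 °C. Signals were normalised to Cy3 before quenching and to control constructs. Melting temperature and folding enthalpy were obtained from bootstrapped two-state fits, combined by inverse-variance weighting across four replicates, and the fitted temperatures were then raised by 9.35 °C to match UV melts.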

Series [2] can be described thus: melting temperature; fluorescence melt of hairpins on a sequencing array, two-state fit, raised by 9.35 °C to match UV melts. The note with it: sodium 0.088 M. Summed up: as §1

Consider GATATGCGAAAGCACATC (((.(((....))).))), for which, in series [1], the folding enthalpy was -19.1 kcal/mol. In addition, the Tm in series [2] amounted to 39.3 °C.
For GCCCTCGAAAGAGAAGGC ((((((....)))..))) the same measures were -22.2 kcal/mol and 48.3 °C.
Take GGCCGCGAAAGCGACGCC ((((((....)))..))): in series [1], the folding enthalpy is -16.9 kcal/mol. The Tm in series [2] stood at 66.4 °C.
With GATCGAATGCTCGATC ((((((....)))))), the folding enthalpy in series [1] was -49.6 kcal/mol. Also, the Tm in series [2] came out at 49.9 °C.
GCTGATGGAAACGTCAGC (((((.(....).))))): the folding enthalpy in series [1] was -40.3 kcal/mol. The Tm in series [2] was 53.3 °C.
For GCGAGGGGAAACCCCCGC (((.(((....))).))) the same measures were -27.5 kcal/mol and 59.6 °C.
The corresponding values for GTTGCTGGAAACAGTAGC (.(.(((....))).).) are -19.7 kcal/mol and 35.3 °C.
In the case of GGTCGCGAAAGCGCTACC ((((((....)))..))), in series [1], the folding enthalpy is -13 kcal/mol. Also, the Tm in series [2] is 36.7 °C.
For GTCAGGCGAAAGCCGGAC (((.(((....))).))) the same measures were -24.7 kcal/mol and 69.1 °C.
The corresponding values for GACCCGCGAAAGCGTGTC (((.(((....))).))) are -24 kcal/mol and 52.6 °C.
The corresponding values for TCGATGAAAATCGA (((((....))))) are -19.5 kcal/mol and 47.4 °C.
As to CGCTCGGAAACGACAGCG ((((((....)))..))), the folding enthalpy in series [1] was -25.5 kcal/mol. Besides, in series [2], the Tm is 45 °C.
For GATCAATTGTTTGATC ((((((....)))))), the folding enthalpy in series [1] was -35.9 kcal/mol. Also, in series [2], the Tm is 46.1 °C.
With GCCGGTCGAAAGACAGGC (((.(((....))).))), the folding enthalpy in series [1] is -41.7 kcal/mol. Besides, the Tm in series [2] was determined as 69 °C.
The corresponding values for GCGGGTTCGAAAGAACGC (((..(((....)))))) are -12.3 kcal/mol and 45.5 °C.
Take GCGCAGGGAAACCTACGC (((.(((....))).))): the folding enthalpy in series [1] was -39.9 kcal/mol. Moreover, the Tm in series [2] turned out to be 50.1 °C.
GATCGAACTGTCGATC ((((((....)))))): the folding enthalpy in series [1] was -31.1 kcal/mol. Also, the Tm in series [2] stood at 49.2 °C.
For GCCCTCGAAAGAGCAGGC ((((((....)))..))), in series [1], the folding enthalpy was -24.8 kcal/mol. The Tm in series [2] was found to be 44.9 °C.
For GATCCTATGGAGGATC ((((((....)))))) the same measures were -35.2 kcal/mol and 50.6 °C.
In the case of GTCACTGGAAACAATGAC ((((.((....)).)))), the folding enthalpy in series [1] is -21.6 kcal/mol. Further, the Tm in series [2] turned out to be 35 °C.
For GGCGGCGAAAGCCGCGCC ((((((....)))..))) the same measures were -6.34 kcal/mol and 68 °C.
As to GAGGATGGAAACATCCCC (.(((((....))))).), the folding enthalpy in series [1] was -11.5 kcal/mol. Further, the Tm in series [2] was determined as 42.8 °C.
As to GATCGACAAATCGATC ((((((....)))))), the folding enthalpy in series [1] was -31.2 kcal/mol. For the same sequence, the Tm in series [2] came out at 48.1 °C.
Consider GATGGAGAAATCCATC ((((((....)))))), for which, in series [1], the folding enthalpy was -30 kcal/mol. For the same sequence, the Tm in series [2] was determined as 51 °C.
The corresponding values for GCGTGGCGAAAGCGTCGC (((..((....))..))) are -22.6 kcal/mol and 58.7 °C.
As for GATCTGGGACAGATC ((((((...)))))), the folding enthalpy in series [1] is -35.5 kcal/mol. Moreover, the Tm in series [2] turned out to be 58.1 °C.
On to GATCATCCGTATGATC ((((((....)))))), for which the folding enthalpy in series [1] is -38.9 kcal/mol. Further, the Tm in series [2] is 47.8 °C.
Turning to CAAGAGAAATCTTG (((((....))))), the folding enthalpy in series [1] is -10.5 kcal/mol. Besides, the Tm in series [2] came out at 31.7 °C.
The corresponding values for GCACCGCGAAAGCGCTGC (((.(((....))).))) are -31.9 kcal/mol and 50.3 °C.
As for CTTGTGAAAACAAG (((((....))))), the folding enthalpy in series [1] is -23.1 kcal/mol. The Tm in series [2] is 45.2 °C.
As to GCAAAGCGAAAGCTTCGC ((.((((....)))).)), the folding enthalpy in series [1] is -23.8 kcal/mol. Also, in series [2], the Tm is 55.8 °C.
GACCCTGGAAACAGGATC ((.((((....)))).)): the folding enthalpy in series [1] was -21.8 kcal/mol. For the same sequence, the Tm in series [2] was 37.6 °C.
The corresponding values for GCGTGTCTACGC ((((....)))) are -25.8 kcal/mol and 57.8 °C.
For GGTCCTGGAAACAGGGTC (..((((....))))..), in series [1], the folding enthalpy was -16.1 kcal/mol. Besides, in series [2], the Tm was 37.8 °C.
For GGCCCAGGAAACCGAGCC (((.(.(....).).))) the same measures were -15.7 kcal/mol and 36.9 °C.
In the case of GATCTCGAGGAGATC ((((((...)))))), the folding enthalpy in series [1] is -34.5 kcal/mol. Also, the Tm in series [2] was determined as 52.8 °C.
For GCACGAGGAAACTCGTAC (.(((((....))))).) the same measures were -12.7 kcal/mol and 38.9 °C.
